A selection: hits, their analogues and other compounds. The true share with any hit is near 2.9%.
OX1R antag-1: human HCRTR1 antagonism. O43613. CHO/OX1R cells, Fluo-8 calcium fluorescence, orexin A. inhibition, % at 5 µM. 330,000 compounds, 0.43% hits. AID 434989;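 active = inhibition above its plate's threshold, mean inhibition of all tested compounds on the plate plus 3 SD, cut at about 37% in these data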;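 note: 0% = orexin A challenge wells and 100% = SB-334867-A antagonist wells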
Target sequence (O43613 whole entry, looked up): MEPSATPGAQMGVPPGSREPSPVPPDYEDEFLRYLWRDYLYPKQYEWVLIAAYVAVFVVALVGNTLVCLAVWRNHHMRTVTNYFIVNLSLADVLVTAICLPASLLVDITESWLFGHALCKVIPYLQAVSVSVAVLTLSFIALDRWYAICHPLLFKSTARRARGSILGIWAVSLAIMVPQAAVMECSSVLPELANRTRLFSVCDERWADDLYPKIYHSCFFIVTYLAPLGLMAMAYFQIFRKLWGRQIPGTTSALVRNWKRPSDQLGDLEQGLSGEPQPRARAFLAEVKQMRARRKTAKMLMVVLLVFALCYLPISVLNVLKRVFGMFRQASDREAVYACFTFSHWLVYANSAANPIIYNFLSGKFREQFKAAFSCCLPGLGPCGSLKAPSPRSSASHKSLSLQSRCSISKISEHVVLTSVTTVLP
OX1R antag-2: OX1R (human) antagonism; O43613; OX1R-expressing cells, FRET antagonist read-out; inhibition, % at 6.6 µM; 330,000 compounds, 1.8% hits; in the data active = inhibition mostly above about 38%, no sharp cut-off; inactive = mostly below about 40%;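 note: 0% = agonist challenge alone and 100% = reference antagonist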
M1 PAM parental: nonselective activator or artifact in parental CHO-K1 calcium assay; ATP EC20, Fluo-8 calcium fluorescence; 0% at ATP EC20, 100% at ATP max; activation, % at 3 µM; 360,000 compounds, 0.02% hits;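 active = activation above the run cutoff, the mean activation of all test compounds plus 3 SD, cut at about 40% in these data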;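 note: peak over basal fluorescence ratio in a 140 s read after ATP addition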
CHO-K1 Ca antag: counter-screen for M1 antagonists: effect in parental CHO-K1 cells. ATP-induced calcium, Fluo-8 fluorescence. AID 602250. 360,000 compounds, 0.6% hits. inhibition, % at 3 µM;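 active = inhibition above a per-plate cutoff, the plate's mean sample inhibition plus 3 SD, cut at about 24% in these data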;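 note: 0% = DMSO plus EC80 ATP and 100% = DMSO alone without ATP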
CHO parental Ca: counter-screen for OX1R antagonists: effect in parental CHO cells; parental CHO-K1, ATP-induced calcium, Fluo-8 fluorescence; inhibition, % at 5.6 µM; 330,000 compounds, 0.63% hits; AID 463079;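 active = inhibition above that plate's mean sample inhibition plus 3 SD, cut at about 26% in these data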;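 note: 0% = ATP-challenged DMSO wells and 100% = DMSO wells without ATP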
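Assay system: parental CHO cells; Read-out basis: percent inhibition of ATP-evoked calcium rise, normalized to controls; Benchmarks: ATP and no-ATP DMSO wells; Compound dosing: single nominal dose of 5.6 µM per compound; Signal: Fluo-8 calcium dye fluorescence; Also added: ATP as calcium-mobilizing challenge; Repeats: singlicate.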
CHO-K1 Ca ag: counter-screen for M1 agonists: effect in parental CHO-K1 cells | Fluo-8 calcium fluorescence; scaled to maximal ATP response, vehicle zero | activation, % at 3 µM | 360,000 compounds, 0.48% hits | AID 602248; in the data active = activation above about 15%;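 note: untransfected CHO-K1 host cells lacking M1 receptor as counterscreen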
OX1R HTRF conf: confirmation of human orexin 1 receptor antagonists, HTRF format | shares compounds with OX1R antag-2 | OX1R-expressing cells, HTRF antagonist assay | inhibition, % at 6.6 µM | 1,800 compounds, 49% hits | AID 492964; in the data active = inhibition above about 55%;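 note: CHO cells expressing OX1R stimulated with orexin A at about EC80; 0% = agonist challenge alone and 100% = reference antagonist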
CHO-K1 HTRF: counter-screen: parental CHO-K1 HTRF response; parental CHO-K1 cells, HTRF counterscreen; 1,800 compounds, 48% hits; AID 493232; shares compounds with OX1R antag-2; inhibition, % at 6.6 µM; in the data active = inhibition above about 17%;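 note: 0% = agonist challenge with vehicle and 100% = vehicle alone without agonist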
Active calls of the source: *; nt = no result shown.

SMILES	OX1R antag-1	OX1R antag-2	M1 PAM parental	CHO-K1 Ca antag	CHO parental Ca	CHO-K1 Ca ag	OX1R HTRF conf	CHO-K1 HTRF
CC1=CC(=NOC(=O)c2cccc([N+](=O)[O-])c2)C=C(C)C1=O	-0.6	118.3*	23.6	-14.7	0.1	3.9	23.4	17.8*
CCOc1ccccc1NC(=O)c1nc(S(=O)(=O)Cc2ccccc2)ncc1Cl	9.7	12.2	17.2	-4.7	2.3	-0.4	nt	nt
O=C(O)c1ccc([N+](=O)[O-])c2c1C(=O)c1ccccc1C2=O	12.5	101.0*	12.1	-3.6	1.0	-0.6	69.0*	103.9*
Nc1nonc1C(=O)N/N=C/c1cc2c(cc1[N+](=O)[O-])OCO2	0.1	21.5	-18.9	5.5	3.0	0.3	nt	nt
O=C(O)c1cccc(NC2=C(n3nnc4ccccc43)C(=O)c3ccccc3C2=O)c1	5.6	148.5*	10.5	5.4	-7.3	14.3	94.3*	95.3*
COc1ccc2nc3sc(C(=O)NCCCN4CCc5ccccc5C4)cc3cc2c1	-18.0	79.6*	9.4	-7.3	-20.0	0.3	28.9	20.2*
CC1(C)N([O-])C2=C(c3ccccc3C2=O)[N+](=O)C1(C)C	0.8	168.9*	4.9	1.7	0.8	0.2	56.4*	66.1*
CC(NS(=O)(=O)c1ccc([N+](=O)[O-])cc1)C(=O)NN (stereo not drawn)	-14.4	84.8*	21.7	-13.4	-6.5	0.8	28.3	48.2*
O=C(NNC(=O)c1ccc([N+](=O)[O-])o1)c1ccccc1	-4.7	136.0*	-0.9	0.9	-6.8	0.7	58.6*	64.0*
O=c1c2ccccc2cnn1CCOc1cccc(Br)c1	-4.6	51.2	-11.8	-13.9	-12.2	0.1	nt	nt
O=C(NCC1CCN(C(=O)c2ccc([N+](=O)[O-])cc2)CC1)c1ccc([N+](=O)[O-])cc1	-24.1	86.1*	15.2	-1.3	-4.5	1.6	42.2	35.9*
Cc1ccccc1NC(=O)CSc1nnc2ccc(-c3ccncc3)nn12	-18.0	79.4*	16.4	-4.1	-14.3	0.5	30.1	35.9*
Oc1ccc(Cl)cc1CNCc1ccc(Cl)cc1	-16.7	14.9	12.2	-22.8	-20.8	3.7	nt	nt
Cc1cc(NC(=O)/C=C/c2ccccc2Cl)no1	0.3	7.5	8.5	0.8	7.9	-0.1	nt	nt
O=C(Oc1ccccc1N1CCOCC1)c1ccccc1	2.7	28.6	16.8	-3.0	-6.0	0.9	nt	nt
CCCNC(=O)C1(C)CCCN(C(=O)Cc2cccc(OC)c2)C1 (stereo not drawn)	nt	nt	-8.3	-5.1	nt	0.1	nt	nt
CCc1ccc(C(=O)NCC2COc3ccccc3O2)o1 (stereo not drawn)	-18.2	18.5	16.7	-9.1	-11.9	0.3	nt	nt
COc1cc(-c2nc(C(=O)NCC3CCCO3)cc3c2[nH]c2ccccc23)cc(OC)c1OC (stereo not drawn)	-11.8	33.7	-14.7	5.0	7.3	4.4	nt	nt
COc1ccccc1CNC(=O)c1cc(S(=O)(=O)N2CCN(c3ccccc3)CC2)ccc1Cl	nt	nt	9.9	-16.9	nt	1.0	nt	nt
CC(=O)c1nnn(-c2ccc([N+](=O)[O-])cc2)c1C	-10.9	123.5*	-0.3	-8.7	-3.8	0.1	41.8	59.4*
O=C(Cn1cccc1C(=O)c1ccccc1)NCCC1=CCCCC1	-35.8	97.6*	7.9	-14.8	-14.7	-0.2	22.6	2.3
O=C(c1ccc(F)cc1)N1CCN(C(=O)c2ccc([N+](=O)[O-])cc2)CC1	-23.3	85.8*	-14.6	4.0	-6.0	-0.1	44.3	34.5*
O=C(Cn1c(=O)oc2ccccc21)NCCc1ccccc1	-16.5	-7.3	-6.8	7.4	-15.3	0.1	nt	nt
O=C(c1ccc(Br)cc1)N1CCN(c2ccccn2)CC1	nt	nt	4.7	-7.8	nt	0.7	nt	nt
O=C(NN=Cc1ccc(F)cc1)C1CC1	nt	nt	10.0	-7.3	nt	3.0	nt	nt
SMILES	OX1R antag-1	OX1R antag-2	M1 PAM parental	CHO-K1 Ca antag	CHO parental Ca	CHO-K1 Ca ag	OX1R HTRF conf	CHO-K1 HTRF
O=C(c1ccco1)n1nc(-c2ccco2)nc1SCc1ccccc1	-10.1	8.3	6.0	1.7	8.6	0.2	nt	nt
O=C(Nc1cccnc1)c1ccc([N+](=O)[O-])o1	-0.8	78.7*	4.7	-9.1	-3.4	3.1	58.2*	88.4*
COc1ccc2nc3sc(C(=O)N4CCN(C)CC4)cc3cc2c1	10.4	110.3*	13.4	-8.2	-4.3	0.5	34.9	26.8*
CCc1ccc(-c2nc(SCC(=O)NC3CC3)n[nH]2)cc1	-18.3	15.5	-15.8	20.7	-15.5	10.5	nt	nt
c1ccc(CN2CCN(C3CCCSc4ccccc43)CC2)cc1 (stereo not drawn)	8.2	86.6*	-13.4	2.6	-22.8	0.0	78.9*	3.1
CCn1c2ccccc2c2cc(NC(=O)c3ccco3)ccc21	17.7	77.2*	20.9	-14.8	-24.1	0.8	52.4	15.8
Cc1c(Cl)cccc1NC(=O)N1CCCC1	-9.6	7.0	20.7	-6.1	-1.4	1.6	nt	nt
